# Test results as given in PubChem BioAssay AID2052 (NMMLSC, 2009).
# Hit rate of the full screen: of about 330,000 compounds, about 220 (0.067%) were called active.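 Rule for the calls: active = response, share of CD8 T cells binding vesicles, and their 90th percentile fluorescence all below set limits (cut at about 80% in these data, passing the limit was not always enough); inactive = the rest, inconclusive results apart.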 What follows is part of a selection rich in actives, with near analogues and random picks from the rest.
# Experiment: murine CD8 T cell vesicle adhesion modulation – mouse 2C CD8+ T cells, flow cytometry, primary screen (AID 2052);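 for double positive events: binding gate set so that unloaded-vesicle control wells show 10% double positive cells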;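 for response (vesicle binding): values below 100% mean blocked vesicle binding to the CD8+ T cells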
# Details: 2C CD8+ T cell-vesicle binding, at 7 µM, stronger effect = lower value; double positive events: measured here: CD8+ vesicle-bound cell fraction
# Summary of the method: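 Assay system – 2C mouse CD8+ T cells · Also added – QL9-loaded Drosophila micro-vesicles · Timing – Cell–vesicle co-incubation 1.5 h at 37 °C, staining 20 min on ice · Signal – flow cytometry of vesicle-bound cells · Measure – percent CD8+ FL2 mean versus row control · Controls – Peptide-free naked vesicles (low) and QL9 vesicles with 0.7% DMSO vehicle (high)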
Structure (SMILES),double positive events,response (vesicle binding)
COc1ccccc1CNC(=O)c1ccc(N(C)S(=O)(=O)c2ccc(C)cc2)cc1,2%,94% (inactive)
COc1ccc(C(=O)COC(=O)c2nn(C)c(=O)c3ccccc23)c(OC)c1,13.7%,187% (inactive)
Cc1cc(C)cc(NC(=O)NC2CCN(CC(=O)Nc3cccc(Cl)c3C)CC2)c1,43.5%,437% (inactive)
O=C(NCc1ccc2c(c1)OCO2)c1cc(F)c(F)cc1Cl,11.4%,338% (inactive)
CCn1cc(C(=O)N2CC=C(c3ccccc3)CC2)c(=O)c2ccc(C)nc21,1.9%,79.1% (inactive)
CC1(C)CC(=O)C=C(N2CCOCC2)C1,19.8%,266% (inactive)
COc1ccc(/C=C2\N=C3CCCN3C2=O)cc1,16.6%,231% (inactive)
CCOc1ccc2[nH]c(=O)c(CN(Cc3nnnn3CCc3ccccc3)CC3CCCO3)cc2c1 (configuration not stated),50.9%,238% (inactive)
COc1ccc(CCNC(=O)CN(c2ccccc2)S(C)(=O)=O)cc1OC,42.8%,345% (inactive)
O=C(NCc1cccnc1)c1ccccc1NC(=O)c1c(F)cccc1F,21.9%,104% (inactive)
CS(=O)(=O)c1ccc(C(=O)NNC(=O)c2cccs2)cc1,52.2%,322% (inactive)
O=C(COc1ccccc1)Nc1ccc(N2CCN(C(=O)c3cccs3)CC2)cc1,4.1%,606% (inactive)
CC(=O)c1cc(-c2ccccc2)n(CCC(=O)NC2CCCCCC2)c1C,47.9%,183% (inactive)
OCC(CO)(CO)NCc1ccc(-c2ccccc2)cc1,35.7%,0% (inactive)
COC(=O)c1ccc(C2NC(=O)NC(C)=C2C(=O)N(C)C)cc1 (configuration not stated),31.3%,393% (inactive)
Cc1cccc(C(=O)NCc2nnc(SC(C)C(=O)Nc3nnc(C)s3)n2C)c1 (configuration not stated),13.6%,258% (inactive)
Cc1ccc(C)c2[nH]c(=O)c(CCNC(=O)CC(C)C)cc12,38.5%,832% (inactive)
CC1=C(C(=O)OC2CCCCC2)C(c2ccccc2F)NC(=O)N1 (configuration not stated),33.6%,167% (inactive)
COCCn1nnnc1C(c1cc2ccc(OC)cc2[nH]c1=O)N1CCc2ccccc2C1 (configuration not stated),16.7%,0% (active)
O=C(CC1Oc2ccccc2NC1=O)NCCCN1CCN(Cc2ccccc2)CC1 (configuration not stated),40.4%,363% (inactive)
CCOC(=O)N1CCN(S(=O)(=O)c2ccc3c(c2)C(C)C(=O)N3)CC1 (configuration not stated),29.9%,289% (inactive)

Structure (SMILES),double positive events,response (vesicle binding)
Cc1ccc(C(=O)NC2CCCC(C)C2C)cc1S(=O)(=O)N1CCCCC1 (configuration not stated),56.1%,659% (inactive)
C=CC[C@@H](CC(=O)N[C@@H](CO)Cc1ccccc1)C(=O)NCCOC(=O)[C@@H](CC=C)CC(=O)OC(C)(C)C,13.7%,321% (inactive)
Cc1cc(C)c(S(=O)(=O)c2cc(F)ccc2C)c(=O)[nH]1,44.2%,185% (inactive)
Cc1c(NC(=S)Nc2ccccc2)c(=O)n(-c2ccccc2)n1C,28%,297% (inactive)
O=C1CC(Sc2ncn[nH]2)C(=O)N1c1ccccc1 (configuration not stated),46.5%,391% (inactive)
CCCn1cc(S(=O)(=O)c2ccc(C)cc2)c(=O)c2cc(OCC)ccc21,38.4%,435% (inactive)
Cn1ccc(=NC=C(C#N)C#N)c2ccccc21,46.1%,136% (inactive)
COC(=O)NNC(=O)C1CCC(C)CC1 (configuration not stated),13.1%,199% (inactive)
CCc1ccc(NC(=O)C(=O)N/N=C(\C)CC(=O)NCCOC)cc1,23.6%,154% (inactive)
CCCn1nnnc1NCc1ccc(OC)cc1,56.3%,308% (inactive)
CN(C)/C=C(/C(=O)c1ccc(Cl)cc1)S(=O)(=O)c1ccccc1,37.1%,209% (inactive)
NC(=O)C[C@@H]1NC(=O)CNC(=O)c2cc([N+](=O)[O-])cc(I)c2NCCC(C(N)=O)NC1=O (some centres not stated),24.2%,474% (inactive)
O=C(c1ccc2c(c1)OCO2)N1CCN(C(=O)c2ccco2)CC1,35.9%,148% (inactive)
CC(NC(=S)Nc1ccccc1)C1COc2ccccc2O1 (configuration not stated),63%,843% (inactive)
CN1C(C(=O)NCC2CC2)CC2Cn3c(nc4ccccc43)C21 (configuration not stated),12.7%,473% (inactive)
CN(C)S(=O)(=O)c1cccc(NC(=O)COc2ccc3ccccc3c2)c1,30.4%,566% (inactive)
Cc1nc([N+](=O)[O-])c(NCCCO)n1Cc1ccccc1,19.6%,72.9% (inactive)
O=C(CSc1ccc(-c2ccccn2)nn1)Nc1ccccc1,12.5%,157% (inactive)
CCOc1ccc(NC(=O)CC2C(=O)N(c3ccccc3)C(=O)N2CCOC)cc1 (configuration not stated),22.1%,526% (inactive)
CC(C)(C)c1cc(P(=O)(c2ccccc2)c2ccccc2)ccc1O,28.1%,82.3% (inactive)
O=C(Nc1ccc(N2CCCCC2)cc1)c1cc(S(=O)(=O)N2CCOCC2)ccc1F,40.6%,316% (inactive)

Structure (SMILES),double positive events,response (vesicle binding)
CCSc1nnc(SCC(=O)NNC(=O)c2ccccc2F)s1,59.2%,194% (inactive)
CCC(CC)C(=O)Nc1cc(C(=O)OC)cc(C(=O)OC)c1,23.6%,410% (inactive)
CNC(=O)c1nnn(-c2ccccc2)c1C(=O)NC,57.6%,329% (inactive)
Cc1noc(C)c1CSc1nnc2ccc3ccccc3n12,43.2%,196% (inactive)
CCOc1ccc(S(=O)(=O)NCc2ccc3c(c2)OCO3)cc1C,23.9%,381% (inactive)
O=C(O)c1ccccc1-c1ccccc1C(=O)NCCc1ccccc1,29.9%,437% (inactive)
COc1ccccc1S(=O)(=O)NCc1ccc(C(=O)N(C)Cc2ccc(F)cc2)cc1,31.2%,557% (inactive)
COc1ccc(C2c3[nH]c4ccccc4c3C[C@H]3C(=O)N(CC(C)C)CC(=O)N23)c(OC)c1 (some centres not stated),23.9%,1350% (inactive)
CS(=O)(=O)N(CC(=O)Nc1ccc(F)cc1F)c1cccc([N+](=O)[O-])c1,31.4%,763% (inactive)
CC1=C(C(N)=O)C(c2sccc2C)n2nnnc2N1 (configuration not stated),23.4%,292% (inactive)
O=C(CN1CCN(C2CCCCC2)CC1)Nc1ccccc1N1CCCCC1,6.3%,0% (active)
O=C(c1ccccc1)c1ccc2nc(N3CCCCC3)c3nncn3c2c1,4.3%,87.7% (inactive)
CC(Oc1ccccc1)C(=O)Nc1c2c(nn1-c1ccccc1)CS(=O)C2 (configuration not stated),7.9%,237% (inactive)
CCN(CC(=O)Nc1c(F)cccc1F)C(=O)CN1c2cccc3cccc(c23)S1(=O)=O,43.4%,247% (inactive)
CCCN1CCN(C(=O)Cn2ncc3ccccc32)CC1,45.8%,326% (inactive)
COc1ccc(C(=O)CC(=O)C(=O)Nc2cc([N+](=O)[O-])ccc2OC)cc1,13.4%,256% (inactive)
O=C(NN1C(=O)C2C3C=CC(C3)C2C1=O)c1ccco1 (configuration not stated),43%,570% (inactive)
CCCCCCCC(=O)OC(CN1CCCCCC1)CN1CCCC1=O (configuration not stated),16.5%,372% (inactive)
O=C1C(=O)N(CCN2CCOCC2)C(c2cccc(Cl)c2)/C1=C(/O)c1ccc2c(c1)OCO2 (configuration not stated),10.1%,653% (inactive)
COc1ccc(/C=C(/NC(=O)c2ccccc2)C(=O)Nc2cccc(C(=O)O)c2)cc1,39.2%,259% (inactive)
O=C(O)c1[nH]c2ccccc2c1C(c1cccc(O)c1)c1c(C(=O)O)[nH]c2ccccc12,36.2%,361% (inactive)

Structure (SMILES),double positive events,response (vesicle binding)
Cc1c(NC(=S)NC(=O)CCc2ccccc2)c(=O)n(-c2ccccc2)n1C,1.1%,17.6% (active)
COP1(=O)C[C@@H](O)[C@@H](O)[C@@H](COCc2ccccc2)O1 (some centres not stated),21.9%,504% (inactive)
CN(CCc1cnn(C)c1)Cc1cn(C)nc1-c1ccccc1F,31.2%,291% (inactive)
Cc1ccc(CNC(=O)COC(=O)C2CCC2)cc1,37.4%,742% (inactive)
COc1ccccc1C(=O)NC(CCSC)C(=O)NNC(=O)c1csc(N2CCOCC2)n1 (configuration not stated),27.1%,242% (inactive)
COc1ccc(N(CC(=O)Nc2ccc(C)cc2C)S(=O)(=O)c2ccccc2[N+](=O)[O-])c(OC)c1,61.2%,182% (inactive)
CC1(C)C2CC=C(/C=N/NC(=O)C3CC3)C1C2 (configuration not stated),55.1%,548% (inactive)
COc1cc(NC(=S)NNC(=O)CC(C)C)c(OC)cc1Cl,66.1%,458% (inactive)
CC1(C)C[C@H]2C3=CCC4[C@@]5(C)CC[C@H](O)[C@](C)(CO)C5CC[C@@]4(C)[C@]3(C)C[C@@H](O)[C@@]2(CO)[C@@H](O)[C@@H]1O (some centres not stated),14.8%,534% (inactive)
Cc1ccc(-c2csc(NC(=O)C3=COCCO3)n2)cc1C,20.8%,138% (inactive)
Cc1ccc(Cl)c(OCC(=O)N(C)CC(=O)Nc2ccc(N3CCOCC3)cc2)c1,61.8%,424% (inactive)
CN(C)N=Nc1ccc2nc[nH]c2c1,13.7%,692% (inactive)
COc1ccc(CN(C)C(=S)Nc2ccc(Cl)cc2Cl)cc1,9.4%,367% (inactive)
O=C(CSc1nc2ccccc2c(=O)n1-c1ccccc1F)N1CCOCC1,37.3%,244% (inactive)
Cc1cc(Br)ccc1NC(=O)CN(C)C(=O)CN1C(=O)NC2(CCCC2)C1=O,8.3%,215% (inactive)
CCOc1cc(C2C(C(=O)OC(C)C)=C(C)NC3=C2C(=O)CCC3)cc([N+](=O)[O-])c1O (configuration not stated),47.9%,162% (inactive)
COc1ccc(CNc2nnnn2C)cc1,4%,0% (active)
CCCCOc1ccc(NC(=O)CSCC(=O)OCC)cc1,29.6%,186% (inactive)
